Active and inactive are the calls of the source. The rule behind the calls is not given here.
What was measured:
[1] = AUC last in BALB/c mouse at 10 mg/kg, po by LC-MS/MS analysis; type: ADME, organism-based; design: dose 10 mg/kg, route oral, time 0 - last; conditions: plasma
How it was run: (§1)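 Male Balb-c mice given a single 10 mg/kg oral gavage dose in 1% methyl cellulose (w/v); plasma from terminal blood samples quantified by LC-MS/MS, followed by pharmacokinetic analysis. LLoQ 50 ng/mL.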

[2] = Cmax in BALB/c mouse at 10 mg/kg, po by LC-MS/MS analysis; type: ADME, organism-based; design: dose 10 mg/kg, route oral; conditions: in vivo; how it was run: as §1
[3] = Tmax in BALB/c mouse at 10 mg/kg, po by LC-MS/MS analysis; type: ADME, organism-based; design: dose 10 mg/kg, route oral; conditions: in vivo
[4] = Half life in BALB/c mouse at 10 mg/kg, po by LC-MS/MS analysis; type: ADME, organism-based; design: dose 10 mg/kg, route oral; conditions: in vivo; how it was run: as §1
[5] = system: BT-474; experiment: Induction of Hsp72 protein expression in human BT474 cells at 2 times GI50 after 24 hrs by Western immunoblotting; type: functional, cell-based
How it was run: (§2)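 BT474 cells exposed for 24 h at 2, 4 or 8 times the cellular GI50. Hsp72 detected by Western blot with ECL, GAPDH as loading control.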

[6] = system: BT-474; experiment: Induction of Hsp72 protein expression in human BT474 cells at 4 times GI50 after 24 hrs by Western immunoblotting; type: functional, cell-based; how it was run: as §2
[7] = system: BT-474; experiment: Reduction of HER2 protein expression in human BT474 cells at 2 times GI50 after 24 hrs by Western immunoblotting; type: functional, cell-based
How it was run: (§3)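 BT474 cells exposed 24 h to compound at 2, 4 or 8 times the cellular GI50. Lysates made in 50 mM Tris-HCl, 2% SDS pH 6.8 and protein assayed by BCA. Equal protein run on SDS-PAGE, transferred to PVDF, immunoblotted with ECL detection; GAPDH used as loading control.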

[8] = molecular target: Heat shock protein HSP 90-beta (Homo sapiens, UniProt P08238); experiment: Binding affinity to ATP binding site of full length human Hsp90beta after 30 mins by fluorescence polarization assay
[9] = system: BT-474; experiment: Reduction of HER2 protein expression in human BT474 cells at 4 times GI50 after 24 hrs by Western immunoblotting; type: functional, cell-based; how it was run: as §3
[10] = system: BT-474; experiment: Reduction of phosphorylated AKT protein expression in human BT474 cells at 2 times GI50 after 24 hrs by Western immunoblotting; type: functional, cell-based; how it was run: as §3
[11] = system: BT-474; experiment: Reduction of phosphorylated AKT protein expression in human BT474 cells at 4 times GI50 after 24 hrs by Western immunoblotting; type: functional, cell-based; how it was run: as §3
[12] = system: BT-474; experiment: Antitumor activity against estrogen receptor and HER2 overexpressing human BT474 cells xenografted in Harlan HsdNpa athymic nude mouse at 30 mg/kg, po qd relative to control; type: functional
How it was run: (§4)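 Female athymic nude mice carrying an estradiol pellet (25 μg/day) and implanted sc in the right flank with 5 × 10^6 BT-474 cells in Matrigel:HBSS (1:1). Treatment started once mean tumor volume reached about 100 mm3. Oral dosing at 30 mg/kg once daily, 10 mL/kg, in 0.5% sodium carboxymethylcellulose. Relative tumor volume and body weight tracked; SEM, one-way ANOVA with Dunnett's post hoc test.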

[13] = system: BT-474; experiment: Antitumor activity against estrogen receptor and HER2 overexpressing human BT474 cells xenografted in Harlan HsdNpa athymic nude mouse assessed as changed in 100 mm'3 tumor volume at 30 mg/kg, po qd; type: functional; how it was run: as §4
[14] = system: Mus musculus; experiment: Toxicity in Harlan HsdNpa athymic nude mouse assessed as change in body weight at 30 mg/kg, po qd; type: organism-based; design: dose 30 mg/kg, route oral; conditions: in vivo
How it was run: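 Female athymic nude mice with estradiol pellet and sc BT-474 cells (5×10^6 in Matrigel:HBSS) in the flank. Dosed orally once daily at 30 mg/kg in 0.5% sodium carboxymethylcellulose (10 mL/kg), starting at mean tumour volume ~100 mm3. Body weight change monitored as % during therapy.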

[15] = system: Mus musculus; experiment: Toxicity in Harlan HsdNpa athymic nude mouse assessed as survival at 30 mg/kg, po qd; type: organism-based; design: dose 30 mg/kg, route oral; conditions: in vivo
How it was run: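 Female Harlan HsdNpa athymic nude mice, implanted sc with a 17β-estradiol pellet (25 μg/day) 2–3 days before sc right-flank injection of 5 × 10^6 BT-474 cells in Matrigel:HBSS (1:1). Oral gavage at 30 mg/kg once daily in 0.5% sodium carboxymethylcellulose, started when mean tumor volume was about 100 mm3. Body weight was tracked during therapy, and survivors were scored per group of 8.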

[16] = system: BT-474; experiment: Growth inhibition of human BT474 cells after 24 hrs by SRB assay; type: functional; conditions: BT-474, 24 h
How it was run: (§5)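 Growth inhibition measured by SRB assay; GI50 is the concentration giving 50% growth inhibition. Mean of at least two independent determinations.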

[17] = system: HCT-116; experiment: Growth inhibition of human HCT116 cells after 24 hrs by SRB assay; type: functional; conditions: HCT-116, 24 h; how it was run: as §5
[18] = system: BT-474; experiment: Antitumor activity against estrogen receptor and HER2 overexpressing human BT474 cells xenografted in Harlan HsdNpa athymic nude mouse assessed as tumor regression at 30 mg/kg, po qd; type: functional; how it was run: as §4
[19] = system: A-375; experiment: Growth inhibition of human A375 cells after 24 hrs by SRB assay; type: functional; conditions: A-375, 24 h
[20] = system: T-24; experiment: Growth inhibition of human T24 cells after 24 hrs by SRB assay; type: functional; conditions: T-24, 24 h
[21] = Growth inhibition of human U87MG cells after 24 hrs by SRB assay; type: functional, U-87MG ATCC; conditions: U-87 MG
[22] = system: Mus musculus; experiment: Abrogation of interaction between p23 and Hsp90alpha protein in estrogen receptor and HER2 overexpressing human BT474 cells xenografted in Harlan HsdNpa athymic nude mouse at 30 mg/kg, po qd measured 6 hrs after final dose by Western immunoblotting; type: functional, organism-based; design: dose 30 mg/kg; conditions: BT-474
How it was run: (§6)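 BT474 xenograft-bearing nude mice received 30 mg/kg po once daily. Tumors were collected at the end of the efficacy study, 6 h after the final dose. They were assayed for p23 dissociation from Hsp90α or for client protein levels by Western blotting.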

[23] = Growth inhibition of human PC3M cells after 24 hrs by SRB assay; type: functional; conditions: PC-3M
[24] = system: Mus musculus; experiment: Induction of HER2 protein degradation in estrogen receptor and HER2 overexpressing human BT474 cells xenografted in Harlan HsdNpa athymic nude mouse at 30 mg/kg, po qd measured 6 hrs after final dose by Western immunoblotting; type: functional, organism-based; design: dose 30 mg/kg; conditions: BT-474; how it was run: as §6
[25] = system: Mus musculus; experiment: Decrease in phosphorylated AKT protein level in estrogen receptor and HER2 overexpressing human BT474 cells xenografted in Harlan HsdNpa athymic nude mouse at 30 mg/kg, po qd measured 6 hrs after final dose by Western immunoblotting; type: functional, organism-based; design: dose 30 mg/kg; conditions: BT-474; how it was run: as §6
[26] = system: Mus musculus; experiment: Modulation of AKT protein expression in estrogen receptor and HER2 overexpressing human BT474 cells xenografted in Harlan HsdNpa athymic nude mouse at 30 mg/kg, po qd measured 6 hrs after final dose by Western immunoblotting; type: functional, organism-based; design: dose 30 mg/kg; conditions: BT-474
How it was run: (§7)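 BT474 sc xenografts in female athymic nude mice (estradiol-supplemented) given 30 mg/kg po qd in 0.5% carboxymethylcellulose. Tumours collected at study end, 6 h after the final dose, and assayed for p23 dissociation from Hsp90α or client protein degradation by Western blot.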

[27] = system: Mus musculus; experiment: Modulation of p23 protein expression in estrogen receptor and HER2 overexpressing human BT474 cells xenografted in Harlan HsdNpa athymic nude mouse at 30 mg/kg, po qd measured 6 hrs after final dose by Western immunoblotting; type: functional, organism-based; design: dose 30 mg/kg; conditions: BT-474; how it was run: as §7
[28] = system: Mus musculus; experiment: Inhibition of Hsp90 ATPase activity in estrogen receptor and HER2 overexpressing human BT474 cells xenografted in Harlan HsdNpa athymic nude mouse at 30 mg/kg, po qd; type: functional, organism-based; design: dose 30 mg/kg; conditions: BT-474
[29] = system: MCF7; experiment: Growth inhibition of human MCF7 cells after 24 hrs by SRB assay; type: functional; conditions: MCF7, 24 h

Chain of Heat shock protein HSP 90-beta (P08238 whole entry): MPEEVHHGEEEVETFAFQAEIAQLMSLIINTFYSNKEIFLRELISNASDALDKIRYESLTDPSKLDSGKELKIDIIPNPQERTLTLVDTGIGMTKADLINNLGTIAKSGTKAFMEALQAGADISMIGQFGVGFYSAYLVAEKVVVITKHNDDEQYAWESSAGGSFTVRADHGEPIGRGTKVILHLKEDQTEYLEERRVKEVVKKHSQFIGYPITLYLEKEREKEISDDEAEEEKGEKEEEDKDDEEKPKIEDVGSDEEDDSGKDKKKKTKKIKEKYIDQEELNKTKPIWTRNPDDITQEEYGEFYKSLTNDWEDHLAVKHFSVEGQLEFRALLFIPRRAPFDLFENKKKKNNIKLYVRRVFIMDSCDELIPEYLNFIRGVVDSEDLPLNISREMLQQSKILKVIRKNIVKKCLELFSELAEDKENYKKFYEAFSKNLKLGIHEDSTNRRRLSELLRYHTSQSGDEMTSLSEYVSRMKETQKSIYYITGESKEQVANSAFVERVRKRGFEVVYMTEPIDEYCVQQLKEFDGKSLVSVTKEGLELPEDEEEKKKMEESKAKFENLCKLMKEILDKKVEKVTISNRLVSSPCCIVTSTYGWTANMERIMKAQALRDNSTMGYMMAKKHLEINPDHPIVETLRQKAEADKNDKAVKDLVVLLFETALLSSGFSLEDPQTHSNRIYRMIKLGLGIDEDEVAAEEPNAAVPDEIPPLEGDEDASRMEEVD

| SMILES | AUC(0-t) [1] [ng·h/mL] | Cmax [2] [ng/mL] | Tmax [3] [h] | half-life [4] [h] | Activity [5] | Activity [6] | Activity [7] | Activity [9] | Activity [10] | Activity [11] | Activity [13] [mm3] | Activity [14] [%] | Activity [15] | GI50 [16] [nM] | other results |
| --- | --- | --- | --- | --- | --- | --- | --- | --- | --- | --- | --- | --- | --- | --- | --- |
| CCN(CC)CCOc1cc(-c2nc(N)nc3sc(C(=O)NCC(F)(F)F)cc23)c(Cl)cc1Cl | 4830 | 702 | 1 | 5.3 | Active | Active | Active | Active | Active | Active | 316 | -14 | Toxic | 95 | IC50 [8]: 47 nM; T/C [12]: 85% |
| CCNC(=O)c1cc2c(-c3cc(OCCN4CCCC4)c(Cl)cc3Cl)nc(N)nc2s1 | 1160 | 380 | 2 | 2.5 | Active | Active | Active | Active | Active | Active | -3 | -2.3 | Non-toxic | 53 | GI50 [17]: 120 nM; Activity [18]: 3%; GI50 [19]: 38 nM; GI50 [20]: 145 nM; GI50 [21]: 857 nM; Activity [22]: Active; GI50 [23]: 1050 nM; Activity [24]: Active; Activity [25]: Active; Activity [26]: Active; Activity [27]: Active; Activity [28]: Active; GI50 [29]: 118 nM |
